From ChEMBL document CHEMBL3046654, “Penoxsulam--structure-activity relationships of triazolopyrimidine sulfonamides” (Bioorg Med Chem, 2009)

Legend:
[1] = tested on: Ipomoea hederacea; assay: Post-emergence herbicidal activity against Ipomoea hederacea (ivy-leaved morning glory) compound treated as foliar application measured after 2 weeks; type: functional
Procedure, shortened: (§1)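 Greenhouse post-emergence foliar screen in 64 cm² pots. Seed treatments were used on some species to aid germination. Plants were grown 7–21 days at 23–29 °C day/22–28 °C night under a 15 h photoperiod. Sprayed at 2–12 cm height and the 1–4 true leaf stage.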

[2] = tested on: Veronica hederifolia; assay: Post-emergence herbicidal activity against Veronica hederifolia compound treated as foliar application measured after 2 weeks; type: functional; procedure, shortened: as §1
[3] = tested on: Abutilon theophrasti; assay: Post-emergence herbicidal activity against Abutilon theophrasti (velvetleaf) compound treated as foliar application measured after 2 weeks; type: functional; procedure, shortened: as §1
[4] = tested on: Amaranthus retroflexus; assay: Post-emergence herbicidal activity against Amaranthus retroflexus compound treated as foliar application measured after 2 weeks; type: functional; procedure, shortened: as §1
[5] = tested on: Ipomoea; assay: Post-emergence herbicidal activity against Ipomoea spp. compound treated as foliar application measured after 2 weeks; type: functional; procedure, shortened: as §1
[6] = tested on: Helianthus; assay: Post-emergence herbicidal activity against Helianthus spp. compound treated as foliar application measured after 2 weeks; type: functional; procedure, shortened: as §1
[7] = tested on: Chenopodium album; assay: Post-emergence herbicidal activity against Chenopodium album compound treated as foliar application measured after 2 weeks; type: functional; procedure, shortened: as §1
[8] = tested on: Datura stramonium; assay: Post-emergence herbicidal activity against Datura stramonium compound treated as foliar application measured after 2 weeks; type: functional; procedure, shortened: as §1
[9] = tested on: Xanthium strumarium; assay: Post-emergence herbicidal activity against Xanthium strumarium (cocklebur) compound treated as foliar application measured after 2 weeks; type: functional; procedure, shortened: as §1
[10] = tested on: Avena fatua; assay: Post-emergence herbicidal activity against Avena fatua compound treated as foliar application measured after 2 weeks; type: functional; procedure, shortened: as §1
[11] = tested on: Oryza sativa; assay: Phytotoxicity against Oryza sativa (rice); type: organism-based; conditions: in vivo
[12] = tested on: Digitaria sanguinalis; assay: Post-emergence herbicidal activity against Digitaria sanguinalis (hairy crabgrass) compound treated as foliar application measured after 2 weeks; type: functional; procedure, shortened: as §1
[13] = tested on: Sorghum halepense; assay: Post-emergence herbicidal activity against Sorghum halepense (Johnson grass) compound treated as foliar application measured after 2 weeks; type: functional; procedure, shortened: as §1
[14] = tested on: Setaria faberi; assay: Post-emergence herbicidal activity against Setaria faberi (Giant Foxtail) compound treated as foliar application measured after 2 weeks; type: functional; procedure, shortened: as §1
[15] = tested on: Echinochloa crus-galli; assay: Post-emergence herbicidal activity against Echinochloa crus-galli (barnyard grass) compound treated as foliar application measured after 2 weeks; type: functional; procedure, shortened: as §1
[16] = tested on: Alopecurus; assay: Post-emergence herbicidal activity against Alopecurus spp. compound treated as foliar application measured after 2 weeks; type: functional; procedure, shortened: as §1
[17] = tested on: Fallopia convolvulus; assay: Post-emergence herbicidal activity against Fallopia convolvulus compound treated as foliar application measured after 2 weeks; type: functional; procedure, shortened: as §1
[18] = tested on: Stellaria media; assay: Post-emergence herbicidal activity against Stellaria media compound treated as foliar application measured after 2 weeks; type: functional; procedure, shortened: as §1
[19] = Inhibition of acetolactatae synthase; conditions: read-out: I50
Procedure, shortened: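 Barley ALS: etiolated shoots of 5–6 d old Hector Spring barley homogenized at 0–4 °C in 20 mM HEPES pH 7.2, 1 mM EDTA, 5 mM DTT, then 33% (NH4)2SO4 cut. Reaction: 20 mM HEPES pH 7.2, 5 mM MgCl2, 0.25 mM TPP, FAD, 22.5 mM pyruvate, 0.7% DMSO final, 37 °C, 30 min. Acid decarboxylation to acetoin, then creatine/1-naphthol colour read at 530 nm. Reported as I50 (nM).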

Row | IC50 [19] [nM] | SMILES | GR80 [1] [ppm] | GR80 [2] [ppm] | GR80 [3] [ppm] | GR80 [4] [ppm] | GR80 [5] [ppm] | GR80 [6] [ppm] | GR80 [7] [ppm] | GR80 [8] [ppm] | GR80 [9] [ppm] | GR80 [10] [ppm] | GR20 [11] [ppm] | GR80 [12] [ppm] | GR80 [13] [ppm] | GR80 [14] [ppm] | GR80 [15] [ppm] | GR80 [16] [ppm] | GR80 [17] [ppm] | GR80 [18] [ppm]
1 | – | COc1cnc(OC)n2nc(NS(=O)(=O)c3c(OCCCF)cccc3C(F)(F)F)nc12 | 15 | 15 | 15 | 15 | 15 | 15 | 15 | 15 | 15 | 250 | > 250 | 250 | 250 | 250 | 125 | 250 | 15 | 15
2 | 0.6 | COc1ncc(Cl)c2nc(NS(=O)(=O)c3c(Cl)cccc3Cl)nn12 | 1 | 1 | 1 | 1 | 1 | 1 | 1 | 1 | 1 | 4 | 4 | 4 | 4 | 4 | 4 | 4 | 1 | 1
3 | 12 | COc1ncc(F)c2nc(NS(=O)(=O)c3c(Cl)cccc3Cl)nn12 | 19 | 19 | 19 | 19 | 19 | 19 | 19 | 19 | 19 | >125 | > 125 | >125 | >125 | >125 | >125 | >125 | 19 | 19
4 | 7 | COc1ncc(C)c2nc(NS(=O)(=O)c3c(Cl)cccc3Cl)nn12 | <15 | <15 | <15 | <15 | <15 | <15 | <15 | <15 | <15 | 250 | 250 | 250 | 250 | 250 | 250 | 250 | <15 | <15
5 | 2 | CCOc1cnc(OC)n2nc(NS(=O)(=O)c3c(Cl)cccc3Cl)nc12 | 216 | 216 | 216 | 216 | 216 | 216 | 216 | 216 | 216 | 250 | 250 | 250 | 250 | 250 | 250 | 250 | 216 | 216
6 | 27 | COc1nc(F)cc2nc(NS(=O)(=O)c3c(Cl)cccc3Cl)nn12 | 62 | 62 | 62 | 62 | 62 | 62 | 62 | 62 | 62 | 8 | 8 | 8 | 8 | 8 | 8 | 8 | 62 | 62
7 | 195 | COc1cc2nc(NS(=O)(=O)c3c(Cl)cccc3Cl)nn2c(OC)n1 | >1000 | >1000 | >1000 | >1000 | >1000 | >1000 | >1000 | >1000 | >1000 | >1000 | > 1000 | >1000 | >1000 | >1000 | >1000 | >1000 | >1000 | >1000
8 | – | COc1ccccc1S(=O)(=O)Nc1nc2c(OC)cnc(OC)n2n1 | 1 | 1 | 1 | 1 | 1 | 1 | 1 | 1 | 1 | 1 | < 1 | 1 | 1 | 1 | 2 | 1 | 1 | 1
9 | – | COc1cnc(OC)n2nc(NS(=O)(=O)c3ccccc3C(F)(F)F)nc12 | 13 | 13 | 13 | 13 | 13 | 13 | 13 | 13 | 13 | 435 | < 1 | 435 | 435 | 435 | 250 | 435 | 13 | 13
10 | – | COc1cnc(OC)n2nc(NS(=O)(=O)c3cc(Cl)ccc3Cl)nc12 | 19 | 19 | 19 | 19 | 19 | 19 | 19 | 19 | 19 | >1000 | < 2 | >1000 | >1000 | >1000 | 1000 | >1000 | 19 | 19
11 | – | COc1cnc(OC)n2nc(NS(=O)(=O)c3cc(Cl)cc(Cl)c3)nc12 | 126 | 126 | 126 | 126 | 126 | 126 | 126 | 126 | 126 | >1000 | 62 | >1000 | >1000 | >1000 | >1000 | >1000 | 126 | 126
12 | – | COc1cccc(OC)c1S(=O)(=O)Nc1nc2c(OC)cnc(OC)n2n1 | 0.5 | 0.5 | 0.5 | 0.5 | 0.5 | 0.5 | 0.5 | 0.5 | 0.5 | <0.1 | < 0.5 | <0.1 | <0.1 | <0.1 | <0.5 | <0.1 | 0.5 | 0.5
13 | – | COc1cccc(C(F)(F)F)c1S(=O)(=O)Nc1nc2c(OC)cnc(OC)n2n1 | <0.2 | <0.2 | <0.2 | <0.2 | <0.2 | <0.2 | <0.2 | <0.2 | <0.2 | 1 | 2 | 1 | 1 | 1 | 1 | 1 | <0.2 | <0.2
